# Screening results deposited in PubChem by several laboratories.
# Mdm2 MdmX PPI: inhibitors of human Mdm2/MdmX interaction | SaOS-2 split-luciferase Mdm2/MdmX complementation, luminescence | O15151+Q00987 | AID 485346 | actives 3% (n = 330,000) | inhibition, % at 8 µM;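 active = inhibition of at least 50% at 8 µM in the primary screen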
# Target sequence (O15151 whole entry, looked up): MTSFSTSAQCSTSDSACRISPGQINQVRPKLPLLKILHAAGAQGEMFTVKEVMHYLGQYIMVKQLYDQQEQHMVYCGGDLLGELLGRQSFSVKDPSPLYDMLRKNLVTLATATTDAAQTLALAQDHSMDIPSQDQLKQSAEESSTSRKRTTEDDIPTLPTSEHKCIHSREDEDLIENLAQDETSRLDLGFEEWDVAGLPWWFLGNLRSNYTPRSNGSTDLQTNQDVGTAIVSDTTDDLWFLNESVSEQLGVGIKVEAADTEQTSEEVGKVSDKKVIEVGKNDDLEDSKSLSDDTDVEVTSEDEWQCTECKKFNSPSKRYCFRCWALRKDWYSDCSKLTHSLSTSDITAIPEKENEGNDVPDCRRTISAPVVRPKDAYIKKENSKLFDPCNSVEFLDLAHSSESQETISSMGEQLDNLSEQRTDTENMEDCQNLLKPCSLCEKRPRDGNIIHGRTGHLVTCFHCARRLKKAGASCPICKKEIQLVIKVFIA
# Target sequence (Q00987 whole entry, looked up): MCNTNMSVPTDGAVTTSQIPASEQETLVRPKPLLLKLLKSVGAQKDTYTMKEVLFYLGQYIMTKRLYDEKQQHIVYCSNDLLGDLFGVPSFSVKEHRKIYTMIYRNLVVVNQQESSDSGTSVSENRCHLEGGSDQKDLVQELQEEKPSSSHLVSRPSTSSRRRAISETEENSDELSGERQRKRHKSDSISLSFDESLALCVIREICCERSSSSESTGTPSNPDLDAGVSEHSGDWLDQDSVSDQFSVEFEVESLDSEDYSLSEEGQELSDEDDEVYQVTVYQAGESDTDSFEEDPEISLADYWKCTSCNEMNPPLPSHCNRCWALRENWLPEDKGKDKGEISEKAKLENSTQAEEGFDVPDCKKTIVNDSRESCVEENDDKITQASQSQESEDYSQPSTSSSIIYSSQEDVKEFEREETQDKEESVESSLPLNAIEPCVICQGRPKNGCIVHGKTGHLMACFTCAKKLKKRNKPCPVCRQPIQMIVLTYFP
# Beta cell apopt: beta cell apoptosis inhibition | INS-1E cytokine-induced death, ATP luminescence, 48 h; percent of positive-control rescue, neutral wells zero | actives 0.8% (n = 300,000) | protection from apoptosis, % (no concentration beside the values);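 active = Every replicate reaches about 75%, or at least half do and their mean reaches it too, limit read from the data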;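 note: 0% = cytokine-treated negative control wells and 100% = positive control rescue; higher means more ATP so stronger rescue from cytokine killing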
# T cruzi repl: T. cruzi replication inhibition; T. cruzi beta-gal in NIH3T3, luminescence, 90 h; inhibition, % (concentration not given with the values); actives 1.4% (n = 300,000); AID 1885;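 active = mean inhibition across valid replicates above about 55%, limit read from the data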;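 note: signal also drops with host cell toxicity which is not excluded here; 0% = plate median of DMSO wells and 100% = zero luminescence signal; higher percent means less beta-gal luminescence so fewer parasites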
#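 Assay system: NIH/3T3 host cells with β-galactosidase reporter T. cruzi; input: 5,000 host fibroblasts per well; compound: single 50 nL compound addition per well in DMSO; timing: ≥90 h infection period, 3 h prior cell attachment; measured by: GalScreen β-gal luminescence, detergent lysis, 60 min; evaluation: percent inhibition of parasite-derived β-gal signal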
# Calb FLC: affects C. albicans growth with fluconazole; C. albicans CaCi-2 (fluconazole-resistant clinical isolate) + fluconazole, Alamar Blue growth, 48 h; growth inhibition, % (test concentration not listed); actives 0.57% (n = 300,000);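 active = growth inhibition above about 58% in most replicates, limit read from the data, passing the limit was not always enough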;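 note: all wells also contain fluconazole at 8 µg/ml as a sub-toxic cotreatment; 0% = median of DMSO wells and 100% = median of geldanamycin control wells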
# CSC inhib: cancer stem cell inhibition. cancer stem cell-like cells viability, luminescence. AID 2717. actives 1.1% (n = 300,000). inhibition, % at 7.5 µM; in the data active = inhibition above about 75%; tested in HMLE shEcad cells
# NLRP3 yeast inh: blocks the NALP3 inflammasome reconstituted in yeast; Yeast reconstituted NLRP3/ASC/caspase-1, beta-gal luminescence, 24 h; inhibition, % at 10 µM; actives 0.39% (n = 330,000);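 active = inhibition of 50% or more; inactive = inhibition below 50%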;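 note: plate controls were induced DMSO wells for no effect and uninduced yeast grown without galactose for full effect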
# Mdm2 MdmX conf: human Mdm2/MdmX binding inhibition, confirmed. shares compounds with Mdm2 MdmX PPI. luminescent assay. inhibition, % at 8 µM. actives 55% (n = 10,000). AID 489028; in the data active = inhibition above about 40%
# Full FLuc ctr: counter-screen for Mdm2/MdmX inhibitors: full-length luciferase. SaOS-2 full-length luciferase counterscreen, luminescence. inhibition, % at 8 µM. actives 77% (n = 6,200). AID 504607. shares compounds with Mdm2 MdmX PPI;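 active = mean inhibition at 8 µM reaching about 37%, which flags the compound as non-specific, limit read from the data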;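 note: p53-null SaOS-2 cells with luciferase driven by a doxycycline-inducible promoter; compound on cells about two nights before reading with doxycycline added after day one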
# The depositor's hits bear a star; u = inconclusive; x = not tested or not shown. Most compounds without a hit are left out; they make up all but 5.3% or so of the library.
SMILES,Mdm2 MdmX PPI,Beta cell apopt,T cruzi repl,Calb FLC,CSC inhib,NLRP3 yeast inh,Mdm2 MdmX conf,Full FLuc ctr
O=c1c2[nH]c3ccc(F)cc3c2ncn1CCC1=CCCCC1,-8.7,0.7,1.6,-0.5,-7.1,-5.5,x,x
CCc1cc2ccc(OC)cc2nc1SCC(=O)Nc1cc(C)on1,50.3*,18.2,15.4,-5.2,-5.5,12.2,31.5,x
CCOc1ccc(N(CC(=O)NC2CC3CCC2C3)S(=O)(=O)c2ccc(C)cc2)cc1 (centres undefined),24.8,x,40.6,2.0,-11.8,11.4,x,x
CCN1/C(=C/C=C/c2sc3ccccc3[n+]2CC)Sc2ccccc21,96.1*,100.6*,49.4,26.7,79.2*,42.8,85.2*,17.2
Cc1ccc(S(=O)(=O)Nc2cccc3cccnc23)c([N+](=O)[O-])c1,100.4*,-3.1,15.0,4.3,-3.7,33.5,74.9*,54.3*
O=S(=O)(c1ccccc1)c1cnc(-c2cccnc2)nc1-c1ccccc1,-20.0,-7.0,-29.6,-24.2,-11.1,-10.4,x,x
COc1ccc(C(=O)NNC(=O)Cc2ccc(-c3ccccc3)cc2)cc1OC,-0.2,-5.4,15.6,7.5,-3.3,0.0,x,x
Cc1sc2nc(-c3ccccn3)[nH]c(=O)c2c1-c1ccccc1,57.1*,60.5,x,35.9,20.5,24.2,30.9,x
COC(=O)[C@@H]1C[C@@H]2CC[C@@H](O)C[C@@H]2N1Cc1ccc(OC)cc1,-9.9,-1.1,-6.0,-5.8,-9.0,26.2,x,x
COc1cc(/C=N/NC(=O)C(N)=O)cc(OC)c1O,8.0,-1.2,5.0,-7.2,-4.0,-16.1,x,x
COc1cc(C(=O)NC2CCCc3ccccc32)cc(OC)c1C (centres undefined),23.7,x,-0.4,-8.5,-0.6,24.9,x,x
O=C(COC(=O)/C=C/C(=O)OCC(=O)NC12CC3CC(CC(C3)C1)C2)NC12CC3CC(CC(C3)C1)C2,93.5*,-19.0,-10.2,-3.3,15.0,24.9,39.8,68.4*
Cc1cc(Br)ccc1NC(=O)CCN1C(=O)c2ccncc2C1=O,16.8,-1.3,6.2,-3.4,x,9.8,x,x
COC(=O)c1sccc1NC(=O)c1ccccc1C(=O)O,5.5,-5.3,-8.6,-2.3,4.4,-7.8,x,x
C=CCNC(=S)NNC(=O)c1ccc(=O)n(Cc2ccccc2)c1,5.8,-5.2,-9.4,-7.3,-7.5,14.7,x,x
O=C(N[C@@H]1C/C=C\C[C@H](CC(=O)N(CCO)Cc2ccccc2)C(=O)NC[C@@H](c2ccccc2)OC1=O)OCC1c2ccccc2-c2ccccc21,50.7*,26.4,x,x,x,22.1,6.7,x
COC(=O)C1=C(C(=O)OC)[C@@H]2N(C)c3ccc(OC)cc3[C@@]23C[C@@H](C(=O)OC)N(C(=O)c2ccc(Br)cc2)C3=N1,68.6*,-5.7,-2.8,-20.0,34.7,8.0,-1.1,x
CC(C)OC(=O)c1cc2c(ccn2C)n1CC(=O)N(Cc1ccccc1)c1ccc(F)cc1,79.5*,34.2,39.2,4.4,25.7,8.3,55.7*,75.8*
N#Cc1cc(Br)ccc1N=C1CCCN1c1ccccc1,3.6,-9.2,-6.1,-1.1,x,6.5,x,x
O=C(Cn1ncc(Cl)c(Cl)c1=O)NC(=O)NC1CCCCC1,100.2*,-3.7,x,x,u,-5.8,96.7*,50.0*
CCCc1ccc(OCc2ccc(C(=O)Nc3cccc(C)n3)o2)c(OC)c1,-6.0,-6.9,30.5,0.0,24.2,5.7,x,x
COc1ccc2ncn(-c3ccccc3)c2c1,62.7*,-20.2,4.7,-21.0,-8.1,-15.7,49.8*,41.8*
CC[C@@]1(O)C(=O)OCc2c1cc1n(c2=O)Cc2cc3c(CN(C)C)c(O)ccc3nc2-1,87.8*,58.5,20.5,x,103.6*,4.5,87.9*,52.0*
O=C(Nc1ccccc1)Nc1ccc(Br)cc1F,-70.4,1.5,-24.4,-13.1,-10.5,29.7,x,x
Cn1c(=NC(=O)CCl)sc2ccccc21,98.4*,-5.7,62.0*,4.3,10.3,28.6,96.9*,28.7
Cc1sc2nc(SCC(=O)NCc3ccco3)n(C)c(=O)c2c1C,28.4,-2.1,0.5,1.9,6.1,2.5,x,x
Cc1cccn2c(=O)c3cc(C(=O)NCCc4ccccc4)c(=N)n(CC4CCCO4)c3nc12 (centres undefined),71.5*,6.1,32.3,10.4,-4.2,8.7,36.6,x
Cc1ccc(Cn2c(C(CO)Nc3nc(-c4ccc(Cl)c([N+](=O)[O-])c4)cs3)nc3ccccc32)cc1 (centres undefined),64.5*,-3.6,9.0,22.5,23.2,1.6,15.6,x
